Data taken from ChEMBL document CHEMBL1811802, “Synthesis and significant cytostatic activity of 7-hetaryl-7-deazaadenosines” (J Med Chem, 2011).
Active and inactive are the calls of the source. The calls are words filed in the database; no cut-off is given here.

Experiments:
DU-145 [1] = assay: Metabolic stability in human DU145 cells assessed as sodium ((2R,3S,4R,5R)-5-(4-amino-7H-pyrrolo[2,3-d]pyrimidin-7-yl)-3,4-dihydroxytetrahydrofuran-2-yl)methyl hydrogenphosphate-NMP formation per million of cells at 10 uM after 24 hrs by LC/MS/MS analysis; type: ADME, cell-based; conditions: du-145, 24 h
How it was run: (§1)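 Du145 seeded at 60% confluence in MEM/10% FBS; next day exposed to 10 μM compound for 6 or 24 h. Cells trypsinized, extracted in 70% MeOH, dried, resuspended in 1 mM ammonium phosphate pH 8.5. Nucleoside, NMP and NTP quantified by ion-pairing (dimethylhexylamine) LC/MS/MS against untreated-cell-extract standard curves; pmol per million cells.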

SK-OV-3 = assay: Cytotoxicity against human SKOV3 cells after 3 days by MTT assay; type: functional, cell-based; conditions: SK-OV-3, 72 h
HPAC = assay: Cytotoxicity against human HPAC cells after 3 days by MTT assay; type: functional, cell-based; conditions: 72 h
DU-145 [2] = assay: Cytostatic activity against human DU145 cells after 5 days by SRB assay; type: functional; conditions: DU-145, 120 h
How it was run: (§2)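 Cells seeded per line density, overnight at 37 °C; day-zero plate TCA-fixed. 5-fold serial dilutions added, 5-day incubation; TCA fixation, 0.057% SRB in 1% acetic acid 30 min, dye dissolved in 10 mM Tris pH 10.5, A500. Growth relative to day-zero and untreated; GIC50 from sigmoidal dose–response fit; mean of two independent experiments.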

CCRF-CEM [3] = assay: Cytotoxicity against human CCRF-CEM cells after 3 days by XTT assay; type: functional, cell-based; conditions: 72 h
How it was run: (§3)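 Suspension-grown cell lines, 3-day compound incubation; viability read by XTT metabolic assay; IC50 averaged from four independent experiments.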

MAT-Ly-Lu = assay: Cytotoxicity against rat MAT-LyLu cells after 3 days by MTT assay; type: functional, cell-based; conditions: 72 h
SK-MEL-2 = assay: Cytotoxicity against human SK-MEL-2 cells after 3 days by MTT assay; type: functional, cell-based; conditions: SK-MEL-2, 72 h
[4] = Cytotoxicity against human CEM-DNR-bulk cells after 3 days by MTT assay; type: functional, cell-based; conditions: 72 h
[5] = Cytotoxicity against human MES-SA cells after 3 days by MTT assay; type: functional, cell-based; conditions: 72 h
DU-145 [6] = assay: Metabolic stability in human DU145 cells assessed as nucleoside formation per million of cells at 10 uM after 6 hrs by LC/MS/MS analysis; type: ADME, cell-based; conditions: du-145, 6 h; how it was run: as §1
A549 = assay: Cytostatic activity against human A549 cells after 5 days by SRB assay; type: functional; conditions: A549, 120 h; how it was run: as §2
HT-29 = assay: Cytotoxicity against human HT-29 cells after 3 days by MTT assay; type: functional, cell-based; conditions: HT-29, 72 h
CCRF-CEM [7] = assay: Inhibition of RNA synthesis in human CCRF-CEM cells assessed as BrU incorporation at 1 to 5 times GI50 after 1 hr by FACS analysis; type: functional, cell-based
How it was run: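 CCRF-CEM cultured as for cell cycle (1× or 5× GIC50), pulsed with 1 mM 5-bromouridine 30 min. Paraformaldehyde/NP-40 fixation, anti-BrdU antibody cross-reacting with BrU, FITC secondary, propidium iodide/RNase counterstain, flow cytometry at 488 nm.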

C6 = assay: Cytotoxicity against rat C6 cells after 3 days by MTT assay; type: functional, cell-based; conditions: C6, 72 h
[8] = Cytostatic activity against human Hs578 cells after 5 days by SRB assay; type: functional; conditions: Hs578, 120 h; how it was run: as §2
DU-145 [9] = assay: Metabolic stability in human DU145 cells assessed as sodium ((2R,3S,4R,5R)-5-(4-amino-7H-pyrrolo[2,3-d]pyrimidin-7-yl)-3,4-dihydroxytetrahydrofuran-2-yl)methyl hydrogentriphosphate-NTP formation per million of cells at 10 uM after 24 hrs by LC/MS/MS analysis; type: ADME, cell-based; conditions: du-145, 24 h; how it was run: as §1
BT-549 = assay: Cytotoxicity against human BT549 cells after 3 days by MTT assay; type: functional, cell-based; conditions: BT-549, 72 h
[10] = Cytotoxicity against mouse P388D1 cells after 3 days by MTT assay; type: functional, cell-based; conditions: P388D1, 72 h
HL-60 = assay: Cytotoxicity against human HL60 cells after 3 days by XTT assay; type: functional, cell-based; conditions: HL-60, 72 h; how it was run: as §3
DU-145 [11] = assay: Metabolic stability in human DU145 cells assessed as nucleoside formation per million of cells at 10 uM after 24 hrs by LC/MS/MS analysis; type: ADME, cell-based; conditions: du-145, 24 h; how it was run: as §1
PC-3 [12] = assay: Cytotoxicity against human PC3 cells after 3 days by MTT assay; type: functional, cell-based; conditions: PC-3, 72 h
DU-145 [13] = assay: Metabolic stability in human DU145 cells assessed as sodium ((2R,3S,4R,5R)-5-(4-amino-7H-pyrrolo[2,3-d]pyrimidin-7-yl)-3,4-dihydroxytetrahydrofuran-2-yl)methyl hydrogentriphosphate-NTP formation per million of cells at 10 uM after 6 hrs by LC/MS/MS analysis; type: ADME, cell-based; conditions: du-145, 6 h; how it was run: as §1
SK-N-AS = assay: Cytotoxicity against human SK-N-AS cells after 3 days by MTT assay; type: functional, cell-based; conditions: 72 h
L1210 = assay: Cytotoxicity against mouse L1210 cells after 3 days by MTT assay; type: functional, cell-based; conditions: L1210, 72 h
Adenosine kinase = Adenosine kinase (Homo sapiens, UniProt P55263); assay: Inhibition of human ADK using [3H]-adenosine by scintillation counting
Chain of Adenosine kinase (P55263 whole entry): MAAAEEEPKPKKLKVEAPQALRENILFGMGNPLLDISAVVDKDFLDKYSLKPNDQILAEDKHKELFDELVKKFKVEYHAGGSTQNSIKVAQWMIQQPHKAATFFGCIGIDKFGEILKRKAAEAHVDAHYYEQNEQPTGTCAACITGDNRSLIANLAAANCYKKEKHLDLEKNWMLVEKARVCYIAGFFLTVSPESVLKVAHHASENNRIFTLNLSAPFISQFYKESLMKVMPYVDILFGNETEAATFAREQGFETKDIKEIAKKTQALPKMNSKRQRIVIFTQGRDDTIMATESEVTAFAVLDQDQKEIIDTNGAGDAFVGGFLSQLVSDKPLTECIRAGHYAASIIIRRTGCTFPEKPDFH

NCI-H23 = assay: Cytostatic activity against human NCI-H23 cells after 5 days by SRB assay; type: functional; conditions: NCI-H23, 120 h; how it was run: as §2
K562 = assay: Cytotoxicity against human K562 cells after 3 days by MTT assay; type: functional, cell-based; conditions: K562, 72 h
PC-3 [14] = assay: Cytostatic activity against human PC3 cells after 5 days by SRB assay; type: functional; conditions: PC-3, 120 h; how it was run: as §2
CCRF-CEM [15] = assay: Induction of apoptosis in human CCRF-CEM cells at 5 time GI50 after 4 to 8 hrs using propidium iodide staining by flow cytometry; type: functional, cell-based
How it was run: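 CCRF-CEM at 5 × 10^5 cells/ml in RPMI 1640/10% FCS, 37 °C, exposed to 1× or 5× GIC50; vehicle controls in parallel. Ethanol-fixed, RNase-treated, propidium iodide stained, flow cytometry; apoptosis taken as % sub-G1 particles (logarithmic mode).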

CCRF-CEM [16] = assay: Cell cycle arrest in human CCRF-CEM cells assessed as accumulation at G2/M phase at 5 time GI50 using propidium iodide staining by flow cytometry; type: functional, cell-based
How it was run: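 CCRF-CEM seeded at 5 × 10^5 cells/ml, grown in RPMI 1640 with 10% FCS at 37 °C with 1× or 5× GIC50 of compound; vehicle controls harvested at same times. Cells ethanol-fixed, RNase-treated, stained with propidium iodide, flow cytometry at 488 nm; cell cycle phases scored.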

[17] = Antitumor activity against mouse P388D1 cells xenografted in DBA/2 mouse assessed as increase of lifespan at 75 mg/kg, ip qd administered as 2 cycles on day 1 to 3 and day 8 to 10; type: functional; conditions: route intraperitoneal
How it was run: (§4)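 P388D1 mouse leukemia cells, grown in RPMI with 10% FBS, were implanted ip at 10^5 cells per mouse on day 0 into female DBA/2 mice (18–22 g, SPF) and randomized 10 per group. Dosing was once daily ip in 50% PEG400/deionized water (pH 7.0) on days 1–3 and 8–10, with vehicle for controls. Deaths were recorded daily, and MST and %ILS were calculated.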

[18] = Antitumor activity against mouse P388D1 cells xenografted in DBA/2 mouse assessed as increase of mean survival days at 75 mg/kg, ip qd administered as 2 cycles on day 1 to 3 and day 8 to 10; type: functional; conditions: route intraperitoneal; how it was run: as §4

Nc1ncnc2c1c(-c1cccs1)cn2[C@@H]1O[C@H](CO)[C@@H](O)[C@H]1O
Stability (DU-145 [1]): 64 pmol | IC50 (SK-OV-3): > 10000 nM | IC50 (HPAC): 70 nM | GI50 (DU-145 [2]): 133 nM | IC50 (CCRF-CEM [3]): 50 nM | IC50 (MAT-Ly-Lu): 180 nM | IC50 (SK-MEL-2): 1980 nM | IC50 [4]: 91 nM | IC50 [5]: 232 nM | Stability (DU-145 [6]): 4.66 pmol | GI50 (A549): 7 nM | IC50 (HT-29): 96 nM | inhibition (CCRF-CEM [7]): Active | IC50 (C6): 4540 nM | GI50 [8]: 12 nM | Stability (DU-145 [9]): 1.96 pmol | IC50 (BT-549): 119 nM | IC50 [10]: 28 nM | IC50 (HL-60): 950 nM | Stability (DU-145 [11]): 30.4 pmol | IC50 (PC-3 [12]): 8730 nM | Stability (DU-145 [13]): 0.53 pmol | IC50 (SK-N-AS): > 10000 nM | IC50 (L1210): 115 nM | IC50 (Adenosine kinase): > 5000 nM | GI50 (NCI-H23): 3.7 nM | IC50 (K562): 25 nM | GI50 (PC-3 [14]): 1620 nM | Activity (CCRF-CEM [15]): Active | Activity (CCRF-CEM [16]): Active | Activity [17]: 29% | MSD [18]: 15.1 days
